Screening data: PubChem BioAssay, several laboratories
p-CIP stab down: lowers stability of the mouse p/CIP coactivator protein; hit rate 0.01% among 290,000; decrease of EGFP signal, % at 10 µM; AID 1984; F442A p/CIP-EGFP cells, EGFP fluorescence, 16 h; Q05BA5;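 active = EGFP signal decrease of at least 30% at 10 µM or well 3 SD below plate mean, unless failing retest; inactive = the rest, including hits failing retest or dose response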
CHOP inh: inhibitors of CHOP induction in ER stress response; CHO-K1 CHOP-promoter luciferase, tunicamycin-induced, 15-18 h; inhibition, % at 10 µM; hit rate 3.8% among 220,000; AID 2732;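 active = compounds that reduced the stress-induced luciferase reporter signal by more than about 70% of percent inhibition, limit read from the data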
B2AR ag: human beta-2 adrenergic receptor agonism by FAP; P07550; Am2.2-beta2AR cells, FAP receptor internalization, flow cytometry; response, % (test concentration not listed); hit rate 0.43% among 340,000; AID 504454;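 active = response above a set limit, near 3 SD of response in nonfluorescent compounds, cut at about 42% in these data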
Dynein transport: dynein cargo transport inhibition | 3617.4 mouse cells, GR-EGFP nuclear translocation imaging; test concentration mostly 20 µM; stimulated with dexamethasone, 1 µM; hits give low values | z-score, hits read low | hit rate 0.47% among 220,000;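 active = plate z-score of nuclear minus cytoplasmic receptor signal below a set negative limit, without overly bright fluorescence or cell loss, cut at about -3.5 in these data, passing the limit was not always enough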;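 also: z-score of nuclear minus cytoplasmic ring GR-EGFP intensity difference per well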
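Also added: dexamethasone, 1.0 µM final. Medium: tet-free, stripped-serum medium. Detection: fixed, Hoechst-stained cells imaged at 10x for EGFP. Read-out: nuclear-to-cytoplasmic GR-EGFP distribution per well. Times: induction 48 h, compound 1 h, agonist 30 min.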
XBP1 UPR activ: activators of adaptive arm of unfolded protein response (XBP1). hit rate 0.33% among 330,000. activation, % at 20 µM. CHO-XBP1 luciferase reporter, IRE1-XBP1 UPR activation, luminescence; percent of tunicamycin response, DMSO as zero;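 active = versus positive control, 20 µM dose yields 30% or more activation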
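Material: CHO cell line with stable XBP1 luciferase reporter; buffer or medium: F12 medium containing 10% fetal bovine serum; compound: single point, 20 µM final compound, 1% DMSO; incubation: 6 h treatment, 37 °C; measured by: glow luminescence from Steady-Glo reagent; evaluation: activation, % of tunicamycin; control set: tunicamycin high, DMSO low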
UPR CHOP act: activators of apoptotic arm of unfolded protein response (CHOP). CHO-CHOP luciferase reporter, UPR activation, luminescence; percent of tunicamycin response over DMSO baseline. activation, % at 10 µM. hit rate 0.34% among 330,000. AID 449763;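 active = at 10 µM dose, activation of 40% or more, normalized to positive control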
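measured by = luciferase luminescence | assay system = CHO-CHOP cells, stable luciferase reporter of PERK-eIF2a-CHOP signalling | amount = 500 reporter cells seeded per well | timing = 6 h compound exposure at 37 °C after overnight seeding | controls = positive tunicamycin 10 µg/mL, negative DMSO alone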
Numbers stand for hits. The full list was thinned out, with hits kept by preference.

Results for O=C(N/N=C/c1ccc([N+](=O)[O-])o1)c1cc(-c2ccncc2)nc2ccccc12 ?
p-CIP stab down: inactive; CHOP inh: inactive; B2AR ag: inactive; Dynein transport: -5.01; XBP1 UPR activ: inactive; UPR CHOP act: inactive

What do the screens show for `CCS(=O)(=O)N1Cc2ccccc2CC1C(=O)N(C)Cc1ccc(OC)c(F)c1` (stereo unspecified)?
p-CIP stab down: inactive; B2AR ag: inactive; XBP1 UPR activ: inactive; UPR CHOP act: inactive

How did C[C@H]1CC[C@H]2C(=O)N3[C@H](c4ccccc4Br)[C@@H](C)CC[C@H]3C(=O)N2[C@@H]1c1ccccc1Br do in these assays?
p-CIP stab down: inactive; CHOP inh: 85; Dynein transport: inactive; XBP1 UPR activ: inactive; UPR CHOP act: inactive

Results for Cc1ccc(Cn2nnc3c(=O)[nH]c(C4CCN(S(=O)(=O)c5ccc(F)cc5)CC4)nc32)cc1 ?
p-CIP stab down: inactive; CHOP inh: 84; B2AR ag: inactive; Dynein transport: inactive; XBP1 UPR activ: inactive; UPR CHOP act: inactive

What do the screens show for `O=C(O)c1ccc(Cn2cc(/C=C\[N+](=O)[O-])c3ccccc32)o1`?
p-CIP stab down: inactive; B2AR ag: inactive; XBP1 UPR activ: inactive; UPR CHOP act: inactive

What do the screens show for `COc1cc(/C=C2\SC(=O)N(c3ccc(Cl)cc3)C2=O)cc([N+](=O)[O-])c1O`?
p-CIP stab down: inactive; CHOP inh: 105; B2AR ag: inactive; Dynein transport: inactive

Results for O=[N+]([O-])c1ccc(-c2nc(-c3cccs3)c(-c3cccs3)[nH]2)cc1 ?
p-CIP stab down: inactive; CHOP inh: 92; B2AR ag: inactive; Dynein transport: inactive; XBP1 UPR activ: inactive; UPR CHOP act: inactive

Results for O=C(c1ccco1)N(Cc1ccc([N+](=O)[O-])cc1)c1ccc(Br)cc1 ?
p-CIP stab down: inactive; CHOP inh: 70; B2AR ag: inactive; Dynein transport: inactive; XBP1 UPR activ: inactive; UPR CHOP act: inactive

How did O=c1c2ccccc2nc2n1-c1ccccc1CCC2 do in these assays?
p-CIP stab down: inactive; CHOP inh: inactive; B2AR ag: inactive; Dynein transport: inactive; XBP1 UPR activ: inactive; UPR CHOP act: inactive

What do the screens show for `CCCSc1nc(N2CCOCC2)c2c(c1C#N)CCCC2`?
p-CIP stab down: inactive; CHOP inh: inactive; B2AR ag: inactive; Dynein transport: inactive; XBP1 UPR activ: inactive; UPR CHOP act: inactive

Results for CCOc1cc(OCC)cc(C(=O)NCc2ccco2)c1 ?
p-CIP stab down: inactive; B2AR ag: inactive; XBP1 UPR activ: inactive; UPR CHOP act: inactive

What do the screens show for `CCOC(=O)c1ccc(-n2c(C)nc3c(cnn3-c3ccc(Cl)cc3)c2=O)cc1`?
p-CIP stab down: inactive; CHOP inh: 76; B2AR ag: inactive; Dynein transport: inactive; XBP1 UPR activ: inactive; UPR CHOP act: inactive

What do the screens show for `COc1ccc(-c2cc(-c3ccc(Br)cc3)nc3ncnn23)cc1OC`?
p-CIP stab down: inactive; CHOP inh: 78.9; B2AR ag: inactive; Dynein transport: inactive; XBP1 UPR activ: inactive; UPR CHOP act: inactive

Results for NC(=O)C1CCN(C(=O)C2CCN(S(=O)(=O)c3ccccc3)CC2)CC1 ?
p-CIP stab down: inactive; CHOP inh: inactive; B2AR ag: inactive; Dynein transport: inactive; XBP1 UPR activ: inactive; UPR CHOP act: inactive

How did C=CCn1c(-c2cc(-c3ccc(C)cc3)nc3ccccc23)n[nH]c1=S do in these assays?
p-CIP stab down: inactive; CHOP inh: 70.4; B2AR ag: inactive; Dynein transport: inactive; XBP1 UPR activ: inactive; UPR CHOP act: inactive

Results for O=C(NCCOc1nc(N2CCCCC2)nc(N2CCCCC2)n1)Nc1ccccc1 ?
p-CIP stab down: inactive; CHOP inh: inactive; B2AR ag: inactive; Dynein transport: inactive; XBP1 UPR activ: inactive; UPR CHOP act: inactive

What do the screens show for `CCOC(=O)C1=C(N)n2c(s/c(=C\c3ccco3)c2=O)=C(C(=O)OC(C)C)C1c1ccco1` (stereo unspecified)?
p-CIP stab down: inactive; CHOP inh: inactive; B2AR ag: 65; Dynein transport: inactive; XBP1 UPR activ: inactive; UPR CHOP act: inactive

What do the screens show for `COc1ccc(-c2noc(CCC(=O)NCc3cc(Br)ccc3OC)n2)cc1`?
p-CIP stab down: inactive; CHOP inh: inactive; B2AR ag: inactive; Dynein transport: inactive; XBP1 UPR activ: inactive; UPR CHOP act: inactive

What do the screens show for `O=C(c1c[nH]c(C(=O)C(Cl)(Cl)Cl)c1)c1c(F)cccc1F`?
p-CIP stab down: inactive; B2AR ag: 46; XBP1 UPR activ: inactive; UPR CHOP act: inactive

What do the screens show for `Cc1cccc(C(=O)NC(=S)NNC(=O)Cc2ccccc2)c1`?
p-CIP stab down: inactive; CHOP inh: inactive; B2AR ag: inactive; Dynein transport: inactive; XBP1 UPR activ: inactive; UPR CHOP act: inactive

Results for COc1ccc(C(=O)/C(=C\c2ccco2)N2C=CC=CC2=C(C#N)C#N)cc1 ?
p-CIP stab down: inactive; CHOP inh: 107; B2AR ag: 60; Dynein transport: inactive; XBP1 UPR activ: inactive; UPR CHOP act: inactive

Results for CCN(Cc1cc2ccccc2[nH]c1=O)S(=O)(=O)c1ccccc1 ?
p-CIP stab down: inactive; CHOP inh: inactive; B2AR ag: inactive; Dynein transport: inactive; XBP1 UPR activ: inactive; UPR CHOP act: inactive

Results for CC(=O)Nc1ccccc1N(CC(O)Cn1c2ccccc2c2ccccc21)S(=O)(=O)c1ccc(C)cc1 (stereo unspecified) ?
p-CIP stab down: inactive; CHOP inh: inactive; B2AR ag: inactive; Dynein transport: inactive; XBP1 UPR activ: inactive; UPR CHOP act: inactive

Results for Cc1ccc(C(=O)O[C@H](C(=O)O)[C@H](OC(=O)c2ccc(C)cc2)C(=O)O)cc1 (tested in a mixture with another compound) ?
CHOP inh: inactive

How did Cc1cc(C)c(C)c(S(=O)(=O)NC2CCN(Cc3ccccc3)CC2)c1C do in these assays?
p-CIP stab down: inactive; CHOP inh: 79; B2AR ag: inactive; Dynein transport: inactive; XBP1 UPR activ: inactive; UPR CHOP act: inactive

Results for Cc1cc(C)n(CCCNC(=O)C2CC(=O)N(Cc3ccccc3)C2)n1 (stereo unspecified) ?
B2AR ag: inactive; XBP1 UPR activ: inactive; UPR CHOP act: inactive

What do the screens show for `CCc1cc(SC#N)cc(C)c1NC(=O)CCl`?
p-CIP stab down: inactive; CHOP inh: inactive; B2AR ag: 47; Dynein transport: inactive; XBP1 UPR activ: inactive; UPR CHOP act: inactive

How did CC(=O)N(C(C)=O)n1c(/C=C/c2cccc([N+](=O)[O-])c2)nc2ccccc2c1=O do in these assays?
p-CIP stab down: inactive; CHOP inh: 93; B2AR ag: inactive; Dynein transport: inactive; XBP1 UPR activ: inactive; UPR CHOP act: inactive

What do the screens show for `Cc1nn(CCc2nn[nH]n2)c2nc(-c3ccc(C4CCCCC4)cc3)cc(C(F)(F)F)c12`?
p-CIP stab down: inactive; CHOP inh: 106; B2AR ag: inactive; Dynein transport: inactive; XBP1 UPR activ: inactive; UPR CHOP act: inactive
